{
  "source": "ChEMBL document CHEMBL1629624",
  "about": "“In vitro and in vivo studies to characterize the clearance mechanism and potential cytochrome P450 interactions of anidulafungin” (Antimicrob Agents Chemother, 2009)",
  "key": {"[1]": {"test": "Volume of distribution at steady state in human plasma at 100 mg, iv by LC-MS/MS analysis", "type": "ADME, organism-based", "settings": "read-out: Vdss", "summary_of_the_method": "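Healthy adult men (n = 9), single i.v. infusion of [14C]drug over 100 min at 1 mg/min. 100 mg was planned; the mean dose actually given was 88.3 mg. Heparinized blood drawn from 0 h through day 10 and at 6–8 weeks. Parent drug in plasma measured by validated LC-MS/MS. Noncompartmental analysis, given as mean (%CV).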"}, "[2]": {"test": "Ratio of AUC in blood to plasma for Sprague-Dawley at 5 mg/kg, iv by liquid scintillation counting", "type": "ADME, organism-based", "set-up": "dose 5 mg/kg, route intravenous", "settings": "rat, in vivo", "summary_of_the_method": "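Male Sprague-Dawley rats, single i.v. bolus of [14C]drug. Blood by cardiac puncture from three noncannulated rats killed at each time from 0.25 to 168 h; plasma separated from an aliquot. Radioactivity by liquid scintillation counting. Parameters come from a composite profile of mean values, taking 1 g as equal to 1 ml.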"}, "Cytochrome P450 3A4": {"target": "Cytochrome P450 3A4 (Homo sapiens, UniProt P08684)", "sequence (P08684 whole entry)": "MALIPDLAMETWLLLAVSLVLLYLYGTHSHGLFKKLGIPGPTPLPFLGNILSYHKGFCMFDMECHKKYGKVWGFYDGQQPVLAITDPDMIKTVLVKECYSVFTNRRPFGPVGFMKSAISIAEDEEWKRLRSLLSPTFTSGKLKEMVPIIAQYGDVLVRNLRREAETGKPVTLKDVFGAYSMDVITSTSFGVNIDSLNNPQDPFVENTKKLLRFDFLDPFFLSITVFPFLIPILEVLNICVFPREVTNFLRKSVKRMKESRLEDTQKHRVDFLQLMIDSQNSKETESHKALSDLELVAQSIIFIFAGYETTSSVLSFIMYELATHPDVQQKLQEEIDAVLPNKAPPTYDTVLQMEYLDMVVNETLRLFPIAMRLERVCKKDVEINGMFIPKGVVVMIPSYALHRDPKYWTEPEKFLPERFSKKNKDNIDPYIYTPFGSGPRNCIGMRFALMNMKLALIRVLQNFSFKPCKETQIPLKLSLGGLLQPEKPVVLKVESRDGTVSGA", "test": "Inhibition of human CYP3A4", "type": "ADME"}, "Cytochrome P450 2C8 [3]": {"target": "T1, Cytochrome P450 2C8 (Homo sapiens, UniProt P10632)", "T1 sequence (P10632 whole entry)": "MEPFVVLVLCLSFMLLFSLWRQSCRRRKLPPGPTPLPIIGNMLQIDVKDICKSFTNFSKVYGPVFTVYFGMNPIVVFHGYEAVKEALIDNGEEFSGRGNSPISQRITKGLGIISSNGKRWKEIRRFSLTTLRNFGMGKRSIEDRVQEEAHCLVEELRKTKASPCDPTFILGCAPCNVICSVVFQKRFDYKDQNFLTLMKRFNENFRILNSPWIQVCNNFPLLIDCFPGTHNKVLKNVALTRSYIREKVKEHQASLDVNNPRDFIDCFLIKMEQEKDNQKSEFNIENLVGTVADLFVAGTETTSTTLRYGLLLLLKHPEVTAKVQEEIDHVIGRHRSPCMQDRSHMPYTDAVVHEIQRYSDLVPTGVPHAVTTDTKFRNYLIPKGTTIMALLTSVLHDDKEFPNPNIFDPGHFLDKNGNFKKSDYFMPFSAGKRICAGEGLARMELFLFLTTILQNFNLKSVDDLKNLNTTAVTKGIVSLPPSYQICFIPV", "test": "Inhibition of human CYP2C8 using amodiaquine as a substrate", "type": "ADME", "summary_of_the_method": "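CYP2C8 measured as amodiaquine N-deethylase in pooled human liver microsomes from 53 donors. Incubations run in duplicate. IC50 fitted from the concentration series.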"}, "[4]": {"test": "Half life in human plasma at 100 mg, iv by LC-MS/MS analysis", "type": "ADME, organism-based", "summary_of_the_method": "(§1)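 Nine healthy adult men, single i.v. infusion of [14C]drug over 100 min at 1 mg/min (planned 100 mg; mean delivered 88.3 mg). Heparinized blood taken from predose through day 10 and at follow-up. Parent drug in plasma measured by validated LC-MS/MS. Noncompartmental analysis; values are means (%CV).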"}, "Plasma": {"tested_on": "Plasma", "test": "Clearance in human plasma at 100 mg, iv by LC-MS/MS analysis", "type": "ADME, organism-based", "settings": "in vivo", "summary_of_the_method": "as §1"}, "[5]": {"test": "Mean residence time in human plasma at 100 mg, iv by LC-MS/MS analysis", "type": "ADME, organism-based", "summary_of_the_method": "as §1"}, "Cytochrome P450 2C19": {"target": "Cytochrome P450 2C19 (Homo sapiens, UniProt P33261)", "sequence (P33261 whole entry)": "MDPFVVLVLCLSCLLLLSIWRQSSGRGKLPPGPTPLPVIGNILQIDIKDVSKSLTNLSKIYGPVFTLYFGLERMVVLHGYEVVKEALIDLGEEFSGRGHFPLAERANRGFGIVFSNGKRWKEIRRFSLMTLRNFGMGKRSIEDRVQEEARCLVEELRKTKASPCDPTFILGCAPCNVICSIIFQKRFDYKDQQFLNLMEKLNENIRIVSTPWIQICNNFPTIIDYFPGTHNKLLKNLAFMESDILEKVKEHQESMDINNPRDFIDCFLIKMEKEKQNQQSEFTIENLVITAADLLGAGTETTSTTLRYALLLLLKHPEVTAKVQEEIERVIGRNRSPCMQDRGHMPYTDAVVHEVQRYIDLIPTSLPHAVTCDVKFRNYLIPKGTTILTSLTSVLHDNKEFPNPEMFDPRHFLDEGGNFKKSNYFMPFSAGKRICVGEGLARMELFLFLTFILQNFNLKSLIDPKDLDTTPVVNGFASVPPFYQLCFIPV", "test": "Inhibition of human CYP2C19", "type": "ADME"}, "Cytochrome P450 2B6": {"target": "T2, Cytochrome P450 2B6 (Homo sapiens, UniProt P20813)", "T2 sequence (P20813 whole entry)": "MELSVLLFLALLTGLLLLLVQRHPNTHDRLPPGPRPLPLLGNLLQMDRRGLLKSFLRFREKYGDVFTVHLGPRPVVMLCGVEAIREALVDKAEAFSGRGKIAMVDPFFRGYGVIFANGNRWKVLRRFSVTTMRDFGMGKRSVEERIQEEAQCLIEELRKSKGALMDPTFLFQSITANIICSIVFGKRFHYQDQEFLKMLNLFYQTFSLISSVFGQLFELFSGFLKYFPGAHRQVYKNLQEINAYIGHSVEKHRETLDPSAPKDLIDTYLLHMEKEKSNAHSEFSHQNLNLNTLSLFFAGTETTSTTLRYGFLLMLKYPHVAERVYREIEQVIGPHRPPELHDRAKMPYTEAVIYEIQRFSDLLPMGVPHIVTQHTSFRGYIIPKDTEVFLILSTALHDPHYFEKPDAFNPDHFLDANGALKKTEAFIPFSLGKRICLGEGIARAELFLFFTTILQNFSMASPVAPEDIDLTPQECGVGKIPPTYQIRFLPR", "test": "Inhibition of human CYP2B6", "type": "ADME", "summary_of_the_method": "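Pooled liver microsomes from 53 human donors. Marker reactions: bupropion hydroxylase for CYP2B6. Incubations run in duplicate. IC50 taken from four to six concentrations.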"}, "[6]": {"test": "Cmax in human plasma at 100 mg, iv by LC-MS/MS analysis", "type": "ADME, organism-based", "set-up": "dose 100 mg, route intravenous", "summary_of_the_method": "as §1"}, "Cytochrome P450 2C9": {"target": "Cytochrome P450 2C9 (Homo sapiens, UniProt P11712)", "sequence (P11712 whole entry)": "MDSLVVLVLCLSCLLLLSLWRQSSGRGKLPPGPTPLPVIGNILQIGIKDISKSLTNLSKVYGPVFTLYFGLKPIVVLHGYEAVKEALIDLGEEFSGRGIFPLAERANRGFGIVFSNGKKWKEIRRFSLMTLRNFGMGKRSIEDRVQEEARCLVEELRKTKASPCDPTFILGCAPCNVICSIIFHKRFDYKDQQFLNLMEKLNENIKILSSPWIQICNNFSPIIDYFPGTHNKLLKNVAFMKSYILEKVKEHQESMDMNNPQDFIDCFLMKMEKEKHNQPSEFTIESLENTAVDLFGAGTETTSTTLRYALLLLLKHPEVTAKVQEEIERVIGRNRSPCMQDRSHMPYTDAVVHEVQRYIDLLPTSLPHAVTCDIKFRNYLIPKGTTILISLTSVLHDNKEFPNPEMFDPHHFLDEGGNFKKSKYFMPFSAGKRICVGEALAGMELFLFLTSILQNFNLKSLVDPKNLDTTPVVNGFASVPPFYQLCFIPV", "test": "Inhibition of human CYP2C9", "type": "ADME"}, "CYP2C8": {"target": "T3, CYP2C8 (Homo sapiens, UniProt P10632)", "T3 sequence (P10632 whole entry)": "T1 sequence (P10632 whole entry)", "test": "Inhibition of human CYP2C8 at 17.5 uM in presence of rosiglitazone", "type": "ADME", "settings": "probe rosiglitazone", "summary_of_the_method": "(§2)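 Heterologously expressed human CYP2C8, with rosiglitazone N-desmethylase as the marker reaction. […] Incubations run in duplicate.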"}, "Cytochrome P450 2D6": {"target": "Cytochrome P450 2D6 (Homo sapiens, UniProt P10635)", "sequence (P10635 whole entry)": "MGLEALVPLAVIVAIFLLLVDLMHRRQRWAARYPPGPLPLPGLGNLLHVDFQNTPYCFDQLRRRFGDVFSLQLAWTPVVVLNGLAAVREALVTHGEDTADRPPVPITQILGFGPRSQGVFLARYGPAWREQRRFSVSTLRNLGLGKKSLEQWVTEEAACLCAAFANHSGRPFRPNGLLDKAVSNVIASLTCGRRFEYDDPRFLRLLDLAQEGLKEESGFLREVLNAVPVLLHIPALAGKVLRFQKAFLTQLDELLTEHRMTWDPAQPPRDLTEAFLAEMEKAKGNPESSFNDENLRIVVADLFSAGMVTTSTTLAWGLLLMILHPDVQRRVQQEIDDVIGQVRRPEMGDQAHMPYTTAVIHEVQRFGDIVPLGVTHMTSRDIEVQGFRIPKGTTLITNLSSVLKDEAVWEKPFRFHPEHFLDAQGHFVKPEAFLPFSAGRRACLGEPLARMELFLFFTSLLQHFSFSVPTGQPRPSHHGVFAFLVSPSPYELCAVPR", "test": "Inhibition of human CYP2D6", "type": "ADME"}, "Cytochrome P450 1A2": {"target": "T4, Cytochrome P450 1A2 (Homo sapiens, UniProt P05177)", "T4 sequence (P05177 whole entry)": "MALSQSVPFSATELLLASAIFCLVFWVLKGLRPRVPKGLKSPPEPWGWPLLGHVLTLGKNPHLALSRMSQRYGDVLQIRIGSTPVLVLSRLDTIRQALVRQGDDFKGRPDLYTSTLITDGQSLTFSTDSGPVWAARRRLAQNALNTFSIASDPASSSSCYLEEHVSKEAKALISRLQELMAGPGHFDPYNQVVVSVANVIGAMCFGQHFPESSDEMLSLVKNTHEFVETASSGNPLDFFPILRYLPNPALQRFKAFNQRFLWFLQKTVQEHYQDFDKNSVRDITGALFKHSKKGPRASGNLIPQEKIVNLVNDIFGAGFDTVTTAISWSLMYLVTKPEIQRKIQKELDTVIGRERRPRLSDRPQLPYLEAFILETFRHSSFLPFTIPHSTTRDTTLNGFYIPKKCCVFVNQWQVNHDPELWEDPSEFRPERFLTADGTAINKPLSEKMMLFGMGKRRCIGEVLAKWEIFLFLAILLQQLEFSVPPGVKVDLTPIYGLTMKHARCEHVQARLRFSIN", "test": "Inhibition of human CYP1A2", "type": "ADME"}, "Cytochrome P450 2C8 [7]": {"target": "T1, Cytochrome P450 2C8", "test": "Inhibition of human CYP2C8 using rosiglitazone as a substrate", "type": "ADME", "summary_of_the_method": "as §2"}, "[8]": {"test": "Tmax in human plasma at 100 mg, iv by LC-MS/MS analysis", "type": "ADME, organism-based", "summary_of_the_method": "as §1"}},
  "note": "*1 amine or outer side, *2 acyl side, *3 side chain or, on linkers, in order; H or OH if unused. Where a SMILES comes first, the peptide text is derived from it. Bridges are numbered along the chain shown (N, C = ends). [ ]: non-standard residue; d: D form. The star is where a group is joined. pTerphenylCO(4''-OnC5H11) = CCCCCOc1ccc(-c2ccc(-c3ccc(C(=O)*)cc3)cc2)cc1; Orn(4R-OH,5R-OH) = O=C([C@H](C[C@@H](O)[C@@H](O)N[*:3])N[*:1])[*:2]; hTyr(3S-OH,4S-OH) = N[C@H](C(=O)O)[C@H](O)[C@@H](O)c1ccc(O)cc1; Pro(3S-OH,4S-Me) = C[C@H]1CN[C@H](C(=O)O)[C@H]1O; Hyp = O=C(O)[C@@H]1C[C@@H](O)CN1",
  "data": [
    {"smiles": "CCCCCOc1ccc(-c2ccc(-c3ccc(C(=O)N[C@H]4C[C@@H](O)[C@@H](O)NC(=O)[C@@H]5[C@@H](O)[C@@H](C)CN5C(=O)[C@H]([C@@H](C)O)NC(=O)[C@H]([C@H](O)[C@@H](O)c5ccc(O)cc5)NC(=O)[C@@H]5C[C@@H](O)CN5C(=O)[C@H]([C@@H](C)O)NC4=O)cc3)cc2)cc1", "note": "[ANIDULAFUNGIN] ({pTerphenylCO(4''-OnC5H11)}-[Orn(4R-OH,5R-OH)]T[Hyp][hTyr(3S-OH,4S-OH)]T[Pro(3S-OH,4S-Me)]; lactam 1-C)", "values": [
      {"measurement": "Vd", "setting": "[1]", "value": 32.6, "unit": "L"},
      {"measurement": "Ratio", "setting": "[2]", "value": 1.5},
      {"measurement": "IC50", "setting": "Cytochrome P450 3A4", "value": "> 17.5", "unit": "µM"},
      {"measurement": "IC50", "setting": "Cytochrome P450 2C8 [3]", "value": 12, "unit": "µM"},
      {"measurement": "half-life", "setting": "[4]", "value": 27.7, "unit": "h"},
      {"measurement": "CL", "setting": "Plasma", "value": 0.913, "unit": "L/h"},
      {"measurement": "MRT", "setting": "[5]", "value": 35.6, "unit": "h"},
      {"measurement": "IC50", "setting": "Cytochrome P450 2C19", "value": "> 17.5", "unit": "µM"},
      {"measurement": "IC50", "setting": "Cytochrome P450 2B6", "value": "> 17.5", "unit": "µM"},
      {"measurement": "Cmax", "setting": "[6]", "value": 3630, "unit": "ng/mL"},
      {"measurement": "IC50", "setting": "Cytochrome P450 2C9", "value": "> 17.5", "unit": "µM"},
      {"measurement": "inhibition at 17.5 µM", "setting": "CYP2C8", "value": 34.3, "unit": "%"},
      {"measurement": "IC50", "setting": "Cytochrome P450 2D6", "value": "> 17.5", "unit": "µM"},
      {"measurement": "IC50", "setting": "Cytochrome P450 1A2", "value": "> 17.5", "unit": "µM"},
      {"measurement": "IC50", "setting": "Cytochrome P450 2C8 [7]", "value": "> 17.5", "unit": "µM"},
      {"measurement": "Tmax", "setting": "[8]", "value": 1.78, "unit": "h"}
    ]}
  ]
}
